# Activity calls are given as the source filed them. The calls are words filed in the database; no cut-off is given here.
# Legend:
# SGBS [1] = test: Induction of adipogenesis in 8 day differentiated human SGBS cells assessed as increase in CEBPB mRNA expression at 25 uM measured upto 12 days by qRT-PCR analysis; assay type: functional, cell-based; settings: time day <=12
# Method in brief: (§1)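 SGBS cells were grown to confluence (day 0). Quickdiff medium was supplemented with compound or rosiglitazone for 4 days, followed by 3FC medium. DMSO or DMSO:BSA served as control. RNA was harvested on days 0, 4, 8 and 12, and expression was measured by SYBR-green qPCR. Data are mean ± SEM of at least three biological replicates in duplicate.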
# SGBS [2] = test: Induction of adipogenesis in 8 day differentiated human SGBS cells assessed as increase in FABP4 mRNA expression at 25 uM measured upto 12 days by qRT-PCR analysis; assay type: functional, cell-based; settings: time day <=12; method in brief: as §1
# SGBS [3] = test: Induction of adipogenesis in 8 day differentiated human SGBS cells assessed as increase in SCD1 mRNA expression at 25 uM measured upto 12 days by qRT-PCR analysis; assay type: functional, cell-based; settings: time day <=12; method in brief: as §1
# SGBS [4] = test: Induction of adipogenesis in 8 day differentiated human SGBS cells assessed as upregulation of fatty acid biosynthesis genes at 25 uM incubated for 8 days by Illumina sequencing method; assay type: functional, cell-based
# Method in brief: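 SGBS cells were differentiated for 8 days: Quickdiff for days 0-4 with 2 µM rosiglitazone or 25 µM oxo-fatty acid:BSA, then 3FC. Total RNA was extracted (RIN 9.80-10.00) and strand-specific TruSeq libraries were sequenced on NextSeq 500 (2×75 bp paired-end). Reads were aligned to hg19 and quantified as RPKM. Data were expressed as log2 fold over day-0 cells (n = 2-4) and grouped into KEGG gene sets.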
# SGBS [5] = test: Induction of adipogenesis in 8 day differentiated human SGBS cells assessed as increase in CD36 mRNA expression at 25 uM measured upto 12 days by qRT-PCR analysis; assay type: functional, cell-based; settings: time day <=12; method in brief: as §1
# [6] = biological target: T1, Peroxisome proliferator-activated receptor gamma (Homo sapiens) (UniProt P37231); test: Agonist activity at human PPARgamma in 8 day differentiated human SGBS cells assessed as increase in SLC2A4 gene expression at 25 uM incubated for 24 hrs by SYBR-green based qPCR analysis; assay type: cell-based; settings: filed as agonist
# T1 sequence (whole entry): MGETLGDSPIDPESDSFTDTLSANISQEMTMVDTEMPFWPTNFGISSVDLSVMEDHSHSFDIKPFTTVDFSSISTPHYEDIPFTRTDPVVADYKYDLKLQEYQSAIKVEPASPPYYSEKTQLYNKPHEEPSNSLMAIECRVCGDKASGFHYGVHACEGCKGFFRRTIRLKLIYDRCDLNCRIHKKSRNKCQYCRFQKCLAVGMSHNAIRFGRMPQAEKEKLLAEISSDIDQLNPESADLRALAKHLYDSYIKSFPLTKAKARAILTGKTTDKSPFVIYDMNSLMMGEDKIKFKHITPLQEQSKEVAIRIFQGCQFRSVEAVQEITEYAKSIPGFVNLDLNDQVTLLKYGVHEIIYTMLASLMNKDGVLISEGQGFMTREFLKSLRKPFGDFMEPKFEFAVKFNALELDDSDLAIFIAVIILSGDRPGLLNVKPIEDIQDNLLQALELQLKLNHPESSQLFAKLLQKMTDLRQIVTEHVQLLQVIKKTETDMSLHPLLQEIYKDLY
# [7] = biological target: T1, Peroxisome proliferator-activated receptor gamma (Homo sapiens); test: Agonist activity at human PPARgamma in 8 day differentiated human SGBS cells assessed as decrease in CXCL1 gene expression at 25 uM incubated for 24 hrs by SYBR-green based qPCR analysis; assay type: cell-based; settings: filed as agonist
# SGBS [8] = test: Induction of adipogenesis in 8 day differentiated human SGBS cells assessed as increase in volume of lipid droplets at 25 uM measured upto 12 days by oil-O-red staining based inverted microscopic analysis; assay type: functional, cell-based; settings: time day <=12
# Method in brief: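 SGBS cells were differentiated in Quickdiff for 4 days, supplemented with 25 µM oxo-fatty acid or 2 µM rosiglitazone, then in 3FC to day 8. Controls were DMSO (0.025%) or BSA (4.2 µM). Cells were fixed in 4% paraformaldehyde for 15 min and stained 15 min with Oil Red O for neutral lipids. They were imaged by inverted microscope at 10× and 40×. Three biological replicates were run in duplicate.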
# SGBS [9] = test: Induction of adipogenesis in 8 day differentiated human SGBS cells assessed as increase in ADIPOQ mRNA expression at 25 uM measured over 12 days by qRT-PCR analysis; assay type: functional, cell-based; settings: time 12.0 day; method in brief: as §1
# [10] = biological target: T2, Peroxisome proliferator-activated receptor alpha (Homo sapiens) (UniProt Q07869); test: Agonist activity at human PPARalpha in human HuH-7 cells assessed as increase in ANGPTL4 gene expression at 50 uM incubated for 24 hrs by SYBR-green based qPCR analysis; assay type: cell-based; settings: filed as agonist
# T2 sequence (whole entry): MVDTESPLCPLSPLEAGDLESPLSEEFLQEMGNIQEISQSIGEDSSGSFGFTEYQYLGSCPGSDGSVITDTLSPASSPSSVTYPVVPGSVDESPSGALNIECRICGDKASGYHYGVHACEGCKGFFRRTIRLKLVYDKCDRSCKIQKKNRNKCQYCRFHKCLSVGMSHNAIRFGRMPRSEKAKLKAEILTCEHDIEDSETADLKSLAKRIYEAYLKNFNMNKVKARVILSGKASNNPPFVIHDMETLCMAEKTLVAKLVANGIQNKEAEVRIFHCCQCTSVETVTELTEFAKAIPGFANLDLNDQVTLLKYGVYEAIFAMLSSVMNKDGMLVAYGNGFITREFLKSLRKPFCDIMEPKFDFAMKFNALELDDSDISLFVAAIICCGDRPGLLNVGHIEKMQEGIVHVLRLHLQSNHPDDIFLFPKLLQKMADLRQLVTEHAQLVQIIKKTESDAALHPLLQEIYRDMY
# Method in brief: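 Cells were seeded at 2×10^5 per well and treated 24 h later with compound in DMSO (final 0.1%). The next day, cells were washed and scraped into RLT buffer. RNA was isolated, and target gene mRNA was quantified by SYBR-green qPCR with specific primers.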
# [11] = biological target: T1, Peroxisome proliferator-activated receptor gamma (Homo sapiens); test: Agonist activity at human PPARgamma in 8 day differentiated human SGBS cells assessed as decrease in CXCL5 gene expression at 25 uM incubated for 24 hrs by SYBR-green based qPCR analysis; assay type: cell-based; settings: filed as agonist
# [12] = biological target: T3, Peroxisome proliferator-activated receptor gamma (Homo sapiens, UniProt P37231); test: Agonist activity at recombinant human PPARgamma LBD (205 to 505 residues) expressed in African green monkey COS-1 cells incubated for 18 hrs by luciferase reporter gene assay; assay type: cell-based
# T3 sequence (P37231 whole entry): T1 sequence (whole entry)
# Method in brief: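 Transient Gal4 one-hybrid assay in COS-1 cells (7×10^4 per well), transfected 24 h after seeding. Plasmids were Gal4-DBD fused to the human nuclear receptor LBD, a 5×UAS-SV40 luciferase reporter and pRL-CMV Renilla control. Ligand in DMSO (final 0.1%) was added 5 h post-transfection. Dual-luciferase activity was read after 18 h, expressed as RLU, from three biological replicates in quadruplicate.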
Activity [6],Activity [7],Activity [10],Activity [11],EC50 [12],SMILES,Activity (SGBS [1]),Activity (SGBS [2]),Activity (SGBS [3]),Activity (SGBS [4]),Activity (SGBS [5]),Activity (SGBS [8]),Activity (SGBS [9])
Active,Active,Active,Active,10 µM,CCCCCCCC(=O)/C=C/CCCCCC(=O)O,Active,Active,Active,Active,Active,Active,Active
Active,Active,Active,Active,8.5 µM,CCCCC/C=C/C(=O)CCCCCCCC(=O)O,Active,Active,Active,Active,Active,Active,Active

# — ChEMBL document CHEMBL4715825, “Synthesis and biological evaluations of marine oxohexadecenoic acids: PPARα/γ dual agonism and anti-diabetic target gene effects” (Eur J Med Chem, 2018)
